Assay results: ChEMBL document CHEMBL3244330, “Structure--activity relationships of n-substituted dopamine and 2-amino-6,7-dihydroxy-1,2,3,4-tetrahydronaphthalene analogues: behavioral effects in lesioned and reserpinized mice” (J Med Chem, 1979)

Columns and labels:
Mus musculus [1] = test: Postural effect on caudectomized Swiss albino mouse assessed as time duration of asymmetric posture at 29.8 mg/kg, ip; assay type: functional; settings: route intraperitoneal
Procedure, shortened: (§1)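 Male Swiss albino Hale-Stoner mice with a right caudectomy made by suction. A lesion was accepted if the mouse responded to apomorphine 4 weeks after surgery. Compounds were dissolved in 0.9% saline and injected ip at random into groups of six, with a maximum dose of 0.348 mmol/kg. 18 mice were used per compound, and mice were retested after 5–6 day intervals. Onset and duration of the asymmetric posture are reported as mean ± SE from six animals.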

Mus musculus [2] = test: Toxicity in caudectomized Swiss albino mouse at 44.6 mg/kg, ip; assay type: organism-based; set-up: dose 44.6 mg/kg, route intraperitoneal; settings: in vivo
Mus musculus [3] = test: Reversal of reserpine-induced catalepsy in ip dosed Swiss albino (CD1) mouse; assay type: functional
Procedure, shortened: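 Male Swiss albino CD1 mice, 5 weeks old, got reserpine 5 mg/kg ip, then α-MTM 250 mg/kg ip 17 h later, then the test drug ip 4 h after that. Catalepsy was scored by the rubber-stopper test (time to step off the stopper). At least four doses were used, with ≥8 mice per dose. ED50 was taken from a log-probit plot of percent responders against dose.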

Mus musculus [4] = test: Postural effect on caudectomized Swiss albino mouse assessed as latency to onset time of asymmetric postural effect at 29.8 mg/kg, ip; assay type: functional; settings: route intraperitoneal; procedure, shortened: as §1
Mus musculus [5] = test: Postural effect on caudectomized Swiss albino mouse assessed as latency to onset time of asymmetric postural effect at 29.2 mg/kg, ip; assay type: functional; settings: route intraperitoneal
Procedure, shortened: (§2)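 Male Swiss albino Hale-Stoner mice with right caudectomy by suction, used if responsive to apomorphine 4 weeks post-lesion. Compound in 0.9% saline given ip, maximum 0.348 mmol/kg. 18 mice per compound in random groups of six, retested after 5–6 day intervals. Onset latency and duration of asymmetric posture recorded; mean ± SE from six animals.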

Mus musculus [6] = test: Postural effect on caudectomized Swiss albino mouse assessed as time duration of asymmetric posture at 29.2 mg/kg, ip; assay type: functional; settings: route intraperitoneal; procedure, shortened: as §2
Mus musculus [7] = test: Postural effect on caudectomized Swiss albino mouse assessed as latency to onset time of asymmetric postural effect at 58.4 mg/kg, ip; assay type: functional; settings: route intraperitoneal; procedure, shortened: as §2
Mus musculus [8] = test: Postural effect on caudectomized Swiss albino mouse assessed as time duration of asymmetric posture at 58.4 mg/kg, ip; assay type: functional; settings: route intraperitoneal; procedure, shortened: as §2
Mus musculus [9] = test: Postural effect on caudectomized Swiss albino mouse assessed as latency to onset time of asymmetric postural effect at 27.3 mg/kg, ip; assay type: functional; settings: route intraperitoneal; procedure, shortened: as §1
Mus musculus [10] = test: Postural effect on caudectomized Swiss albino mouse assessed as time duration of asymmetric posture at 27.3 mg/kg, ip; assay type: functional; settings: route intraperitoneal; procedure, shortened: as §1
Mus musculus [11] = test: Ratio of apomorphine ED50 to compound ED50 for reversal of reserpine-induced catalepsy in ip dosed Swiss albino (CD1) mouse; assay type: functional
Mus musculus [12] = test: Postural effect on caudectomized Swiss albino mouse assessed as time duration of asymmetric posture at 41 mg/kg, ip; assay type: functional; settings: route intraperitoneal; procedure, shortened: as §1
Mus musculus [13] = test: Postural effect on caudectomized Swiss albino mouse assessed as latency to onset time of asymmetric postural effect at 41 mg/kg, ip; assay type: functional; settings: route intraperitoneal; procedure, shortened: as §1
Mus musculus [14] = test: Toxicity in caudectomized Swiss albino mouse at 54.6 mg/kg, ip; assay type: organism-based; set-up: dose 54.6 mg/kg, route intraperitoneal; settings: in vivo
Mus musculus [15] = test: Postural effect on caudectomized Swiss albino mouse assessed as time duration of asymmetric posture at 71.5 mg/kg, ip; assay type: functional; settings: route intraperitoneal
Procedure, shortened: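 Male Swiss albino Hale-Stoner mice given a right caudectomy by suction. The lesion counted as successful if the mice reacted to apomorphine 4 weeks later. Drug was given ip in 0.9% saline, up to 0.348 mmol/kg, to randomised groups of six, with 5-6 days before reuse. Onset and duration of asymmetric posture are reported as mean ± SE from six animals.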

Mus musculus [16] = test: Postural effect on caudectomized Swiss albino mouse assessed as latency to onset time of asymmetric postural effect at 71.5 mg/kg, ip; assay type: functional; settings: route intraperitoneal; procedure, shortened: as §1
Mus musculus [17] = test: Postural effect on caudectomized Swiss albino mouse assessed as latency to onset time of asymmetric postural effect at 23.8 mg/kg, ip; assay type: functional; settings: route intraperitoneal; procedure, shortened: as §1
Mus musculus [18] = test: Postural effect on caudectomized Swiss albino mouse assessed as time duration of asymmetric posture at 23.8 mg/kg, ip; assay type: functional; settings: route intraperitoneal; procedure, shortened: as §1
Mus musculus [19] = test: Postural effect on caudectomized Swiss albino mouse assessed as time duration of asymmetric posture at 47.6 mg/kg, ip; assay type: functional; settings: route intraperitoneal; procedure, shortened: as §1
Mus musculus [20] = test: Postural effect on caudectomized Swiss albino mouse assessed as latency to onset time of asymmetric postural effect at 47.6 mg/kg, ip; assay type: functional; settings: route intraperitoneal; procedure, shortened: as §1

CCCN(CCc1ccc(O)c(O)c1)CCC1CCCCC1.Cl
Time (Mus musculus [1]): 14.1 min | Activity (Mus musculus [2]): Toxic | ED50 (Mus musculus [3]): 18 mg/kg | Time (Mus musculus [4]): 4.2 min

CCCN(CCc1ccccc1)CCc1ccc(O)c(O)c1.Cl
Time (Mus musculus [5]): 4.4 min | Time (Mus musculus [6]): 19.8 min | Time (Mus musculus [7]): 3.2 min | ED50 (Mus musculus [3]): 7.4 mg/kg | Time (Mus musculus [8]): 47.4 min

Br.CCCCN(CCC)C1CCc2cc(O)c(O)cc2C1 (stereo not drawn)
Time (Mus musculus [9]): 2.8 min | ED50 (Mus musculus [3]): 1.3 mg/kg | Time (Mus musculus [10]): 17 min | Ratio ED50 (Mus musculus [11]): 10 | Time (Mus musculus [12]): 31.5 min | Time (Mus musculus [13]): 2 min | Activity (Mus musculus [14]): Toxic

CCCCN(CC)CCc1ccc(O)c(O)c1.Cl
ED50 (Mus musculus [3]): 34 mg/kg | Time (Mus musculus [15]): 19.4 min | Time (Mus musculus [16]): 5 min | Time (Mus musculus [17]): 2.1 min | Time (Mus musculus [18]): 4.2 min | Time (Mus musculus [19]): 2.5 min | Time (Mus musculus [20]): 2.3 min
